# In the library only some 2.4% were active in any assay of this set; here they are far more common.
# Apaf1 inhib = human Apaf-1 inhibition; inhibition, % at 20 µM; actives 0.71% (n = 330,000); reconstituted apoptosome caspase-3 activity, DEVD-Rh110 fluorescence; AID 489030; active = inhibition of at least 40% at 20 µM;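 note: plate controls were DMSO wells for no effect and DEVD-CHO caspase inhibitor wells for full effect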
# Target sequence (O14727 whole entry, looked up): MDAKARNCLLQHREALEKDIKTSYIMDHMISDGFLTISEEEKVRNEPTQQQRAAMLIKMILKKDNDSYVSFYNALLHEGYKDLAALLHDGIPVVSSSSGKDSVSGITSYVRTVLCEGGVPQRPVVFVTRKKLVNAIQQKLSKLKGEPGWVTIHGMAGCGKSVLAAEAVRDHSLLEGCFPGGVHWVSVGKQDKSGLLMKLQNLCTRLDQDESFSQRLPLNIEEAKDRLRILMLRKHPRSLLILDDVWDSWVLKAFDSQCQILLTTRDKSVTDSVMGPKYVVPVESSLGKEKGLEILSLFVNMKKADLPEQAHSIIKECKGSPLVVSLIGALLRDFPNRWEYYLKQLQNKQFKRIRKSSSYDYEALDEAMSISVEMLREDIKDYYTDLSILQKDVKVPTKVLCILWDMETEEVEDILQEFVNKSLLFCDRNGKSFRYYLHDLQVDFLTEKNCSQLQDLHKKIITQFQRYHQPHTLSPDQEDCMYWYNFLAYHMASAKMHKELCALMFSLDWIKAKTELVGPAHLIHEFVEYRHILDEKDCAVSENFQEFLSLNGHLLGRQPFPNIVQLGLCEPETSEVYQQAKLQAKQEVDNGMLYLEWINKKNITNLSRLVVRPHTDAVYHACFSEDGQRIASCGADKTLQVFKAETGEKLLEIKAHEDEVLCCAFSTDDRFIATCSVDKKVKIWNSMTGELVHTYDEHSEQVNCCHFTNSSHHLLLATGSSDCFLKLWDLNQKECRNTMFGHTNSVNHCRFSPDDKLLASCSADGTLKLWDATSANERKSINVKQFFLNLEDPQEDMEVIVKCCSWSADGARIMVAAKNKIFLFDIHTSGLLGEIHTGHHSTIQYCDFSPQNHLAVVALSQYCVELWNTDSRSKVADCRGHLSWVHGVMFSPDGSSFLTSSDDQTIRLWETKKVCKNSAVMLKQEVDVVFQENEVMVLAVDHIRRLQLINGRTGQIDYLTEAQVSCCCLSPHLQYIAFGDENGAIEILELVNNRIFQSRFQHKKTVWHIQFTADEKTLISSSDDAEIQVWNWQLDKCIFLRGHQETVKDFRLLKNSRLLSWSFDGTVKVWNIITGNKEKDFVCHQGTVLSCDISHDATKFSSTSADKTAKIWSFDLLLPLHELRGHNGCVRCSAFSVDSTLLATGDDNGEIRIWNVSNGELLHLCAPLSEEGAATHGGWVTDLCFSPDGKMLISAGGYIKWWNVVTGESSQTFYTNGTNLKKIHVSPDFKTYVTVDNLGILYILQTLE
#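 Medium: Hepes buffer, pH 7.5 / System: biochemical Apaf-1 apoptosome reconstitution / Measured by: Rh110 fluorescence, excitation 480 nm, emission 540 nm / Times: compound with Apaf-1, dATP, procaspase-3 30 min, then 50 min reaction, room temperature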
# TMEM16A act = activates or potentiates the mouse TMEM16A chloride channel. actives 0.3% (n = 340,000). Q8BHY3. HEK293 TMEM16A/YFP-H148Q/I152L, iodide quench fluorescence; hits give low values. B-score at 10 µM. AID 623877;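 active = fluorescence-ratio B-score plate-corrected deviation score at least 3 library SD below zero, with starting fluorescence score within 5 deviations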;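 note: channel opened by trigger with iodide after compound preincubation; score built on the fluorescence ratio of max minus min over baseline; more negative score means more quench and so TMEM16A activation or potentiation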
# UBC13 polyUb = blocks human UBC13 polyubiquitin chain formation | inhibition, % at 20 µM | actives 0.47% (n = 330,000) | P61088 | TR-FRET | AID 485273; in the data active = inhibition above about 45%, passing the limit was not always enough
# DNA FID counter = fluorescent intercalator displacement, NS3 helicase counter-screen; DNA fluorescent intercalator displacement, fluorescence; inhibition, % at 7.9 µM; actives 0.17% (n = 290,000); in the data active = inhibition above about 37%;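 note: 0% = vehicle and 100% = reference compound; higher means more ethidium bromide displaced from hairpin DNA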
# TMEM16A inh = mouse TMEM16A channel inhibition, primary screen; HEK293 TMEM16A/YFP iodide influx fluorescence, ionomycin; AID 588511; normalized B-score (activity score, 25-100; higher = stronger inhibition) at 10 µM; actives 1.2% (n = 310,000);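 active = ratio plate-corrected score three or more library SD toward inhibition, starting fluorescence score within five deviations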;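 note: score derived from kinetic fluorescence span divided by baseline fluorescence per well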
# Casp3 UBC13 ctr = caspase-3 inhibition (UBC13 counter-screen); actives 4% (n = 1,400); inhibition, % at 20 µM; shares compounds with UBC13 polyUb; AID 488856; Recombinant caspase-3, Caspase-Glo 3/7 luminescence, 60 min;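 active = mean inhibition across replicates above about 26%, limit read from the data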;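 note: plate controls were DMSO with caspase-3 for no effect and DMSO wells lacking enzyme for full effect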
# UBC13 conf = confirmation of human UBC13 polyubiquitin inhibitors; AID 488859; inhibition, % at 10 µM; shares compounds with UBC13 polyUb; actives 68% (n = 1,400); UBC13 polyubiquitination, TR-FRET, biochemical; in the data active = inhibition above about 45%
# Apaf-1 inh conf = Apaf-1 inhibition, single-dose confirmed; AID 504614; shares compounds with Apaf1 inhib; inhibition, % at 20 µM; reconstituted apoptosome, caspase-3 DEVD-Rh110 fluorescence; actives 25% (n = 1,800);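 active = mean inhibition of at least 40% at 20 µM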;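 note: plate controls were DMSO wells for no effect and DEVD-CHO caspase inhibitor control wells for full effect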
# Rh110 interf inh = counter-screen for Apaf-1 inhibitors: fluorescence interference; activation (fluorescence interference), % at 20 µM; 1,800 tested, under 10 active; AID 504615; Rh110 fluorescence interference, quenched caspase reaction; shares compounds with Apaf1 inhib;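 active = signal rise of 40% or more at 20 µM, treated as a fluorescence artifact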
# Fluor interf inh = shows fluorescence interference in the Apaf-1 inhibitor assay format; shares compounds with Apaf1 inhib; fluorescence interference counterscreen, Apaf-1 assay format; IC50, µM; 460 tested, under 10 active; AID 588538; call rule not given here
# Numbers without * were called inactive; i = inactive; · = not tested or not shown.
SMILES,Apaf1 inhib,TMEM16A act,UBC13 polyUb,DNA FID counter,TMEM16A inh,Casp3 UBC13 ctr,UBC13 conf,Apaf-1 inh conf,Rh110 interf inh,others
COc1ccc(NS(=O)(=O)c2cccc(NC(=O)C34CCC(CC3)C4)c2)cc1,-3.0,i,5.9,-16.4,i,·,·,·,·,
O=C(Nc1ccc2oc(=O)ccc2c1)c1cccnc1Cl,18.2,i,-5.0,-0.2,i,·,·,·,·,
C#CCOCCOCCOCCNc1nc(N2CCN(C(=O)[C@H](Cc3ccc(O)cc3)n3cc([C@@H](N)C(C)CC)nn3)CC2)nc(N2CCN(C(=O)[C@H](Cc3cc4ccccc4[nH]3)n3cc([C@@H](N)CC(C)C)nn3)CC2)n1 (stereo partly drawn),47.2*,·,75.6*,59.9*,i,-3.5,56.0*,0.9,2.8,
COc1cccc(C2Nc3cc(Cl)c(S(N)(=O)=O)cc3S(=O)(=O)N2)c1 (stereo not drawn),-9.5,i,3.6,-2.5,i,·,·,·,·,
CCCCCCCCCC[N+](C)(C)CC/C=C1/c2ccccc2Sc2ccc(Cl)cc21,81.2*,i,107.1*,19.2,i,-2.2,118.6*,88.4*,36.1,Fluor interf inh=>100
Cc1ccc(NS(=O)(=O)c2c(C)nc3sccn3c2=O)cc1C,3.4,i,0.0,-17.0,i,·,·,·,·,
CN(C)CCOc1ccc(-c2c(-c3ccsc3)sc3ccccc23)cc1,71.3*,i,78.1*,·,·,-0.1,73.9*,23.9,12.6,
Cc1noc(/C=C/c2cccs2)c1S(=O)(=O)N1CCC(C(=O)NCCCN2CCC(C)CC2)CC1,40.0*,i,49.2*,19.6,i,-0.1,18.2,15.7,6.9,
Cc1ccc(/C(O)=C2\C(=O)C(=O)N(CC(C)O)C2c2ccccn2)cc1 (stereo not drawn),-9.8,i,-8.9,5.1,i,·,·,·,·,
CN(C)CCCN1c2ccccc2Sc2ccc3ccccc3c21,·,i,·,·,·,·,·,·,·,
COc1ccc(C[C@H]2CN3C(=NC[C@H]3Cc3ccccc3)N2CCNC(=O)c2ccc(C)c(Br)c2)cc1,42.9*,i,71.9*,·,i,-2.3,61.3*,40.6*,10.6,Fluor interf inh=>100
CC(C)(C)c1ccc(NC(=O)CSc2n[nH]c(=O)n2C2CC2)cc1,3.3,i,13.1,·,·,·,·,·,·,
CN(C)CCCN(C(=O)c1ccc(S(=O)(=O)N2CCc3ccccc3C2)cc1)c1nc2ccc(F)cc2s1,70.3*,i,54.6*,41.1*,i,5.8,98.8*,45.8*,5.1,Fluor interf inh=>100
C#CCOCCOCCOCCNc1nc(N2CCN(C(=O)[C@H](CCCCN)n3cc([C@@H](N)[C@H](C)CC)nn3)CC2)nc(N2CCN(C(=O)[C@H](CCCCN)n3cc([C@@H](N)CC(N)=O)nn3)CC2)n1,44.1*,i,99.0*,·,·,-1.3,106.7*,-0.3,-3.0,
N=c1n(CC(=O)c2ccc(Br)cc2)c2ccccc2n1Cc1ccccc1,53.4*,i,57.1*,·,·,-2.6,61.2*,-34.4,19.0,
O=C(CN(Cc1ccc(F)cc1)C(=O)CCC(=O)Nc1ccccn1)NCCc1ccccc1,-0.2,i,6.6,-37.3,i,·,·,·,·,
COc1ccc(C[C@H]2CN3C(=NC[C@@H]3C(C)C)N2C[C@H](C)NC(=O)c2ccc(C)c(Br)c2)cc1,48.1*,i,54.4*,11.1,i,-1.3,43.7,17.8,11.1,
C[C@H]1COC2=C1C(=O)C(=O)c1c2ccc2c1CCCC2(C)C,·,i,·,-20.2,i,·,·,·,·,
CCCCCCCCCCC[N+](C)(C)CC/C=C1/c2ccccc2Sc2ccc(Cl)cc21,74.9*,i,105.9*,15.1,i,2.7,118.4*,87.6*,28.3,Fluor interf inh=>100
O=C(Cn1cnc2c(nnn2Cc2ccc(F)cc2)c1=O)Nc1ccc2c(c1)OCCO2,-13.0,i,8.3,-8.2,i,·,·,·,·,
N#CC1=C(N)NC(SCC(=O)c2ccccc2)=C(C#N)C12CCCC2,2.8,i,17.5,-4.1,i,·,·,·,·,
CC(C)C[C@H]1CN=C(Nc2ccccc2)N1CC1CCC(C(C)(C)C)CC1 (stereo partly drawn),56.0*,i,86.9*,·,100*,-2.4,72.9*,23.1,14.3,
CC(C)(C)CC(C)(C)c1ccc(OCCOCC[N+](C)(C)Cc2ccccc2)cc1,81.7*,i,92.3*,·,25*,-2.6,90.7*,43.2*,20.9,Fluor interf inh=>100
C[C@@H](CN1C2=NC[C@H](Cc3ccccc3)N2C[C@H]1Cc1ccc(O)cc1)NC(=O)CCC1CCCCC1,40.7*,i,65.6*,8.4,i,0.1,40.7,11.7,9.2,
O=S(=O)(c1ccc(F)cc1)N1CCC2(CC1)OCCN2S(=O)(=O)c1cccs1,11.3,i,1.4,·,i,·,·,·,·,
C#CCOCCOCCOCCNc1nc(N2CCN(C(=O)C([C@@H](C)O)n3cc([C@@H](N)CCCCN)nn3)CC2)nc(N2CCN(C(=O)[C@H](CO)n3cc([C@@H](N)C(C)C)nn3)CC2)n1 (stereo partly drawn),52.5*,i,104.9*,·,·,-5.2,110.7*,8.3,3.0,
Cc1cc(N)ccc1NC(=O)CN1CCCC1,-2.0,i,-4.5,5.5,i,·,·,·,·,
CSc1ccc(C2C(C(=O)c3ccco3)=C(O)C(=O)N2c2nnc(SC)s2)cc1 (stereo not drawn),2.2,i,-14.4,-26.7,i,·,·,·,·,
COc1ccc(NC(=O)Nc2c(C)n(-c3ccccc3)c(=O)n2C)cc1OC,-4.8,i,4.6,-8.7,i,·,·,·,·,
